# The source made the active and inactive calls.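 The calls were made as follows, unless noted: active = visually confirmed hit in the image check and inhibition above 20%; inconclusive = visually confirmed hit but inhibition not above 20%; inactive = no visual hit in the image check.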
# Legend:
# [1] = inhibitors of TNFa-induced NFkB p65 translocation, primary screen, imaging, HUVEC, MLSMR starter and 10KST1 sets (AID 438;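 active = inhibition above 20% together with a positive visual image hit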;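 also: compound added about 3h40 before a 20 min TNFalpha stimulation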;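 as to inhibition: signal is the nuclear over cytoplasmic p65 intensity ratio per well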); conditions: HUVEC TNFa-induced p65 nuclear translocation; cell count: measured here: nuclei count (cytotoxicity indicator), at 2.08 µM; inhibition: at 2 µM, stronger effect = higher value, 0% TNFa-plus-vehicle, 100% no-TNFa wells
# [2] = inhibitors of mutant huntingtin aggregation, primary screen, imaging, exon1htt(103Q)mCFP cells, high-content imaging (AID 483;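 active = visual image review flags a hit and inhibition of aggregation exceeds 20%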;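 also: compound exposure lasted 3 days before fixation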;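 as to nuclei count: percent of the per-plate median nuclei count of sample wells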); conditions: exon1htt(103Q)mCFP cell line, aggregate imaging, at 2 µM; inhibition of aggregation: stronger effect = higher value; nuclei count: measured here: cell count, toxicity
# [3] = inhibitors of E-selectin induction by TNFa, primary screen, imaging, HUVEC, immunofluorescence, MLSMR starter and 10KST1 sets (AID 487); conditions: HUVEC TNFalpha-induced E-selectin immunofluorescence imaging, at 2 µM; inhibition: stronger effect = higher value; nuclei count: measured here: cell number, toxicity;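 as to inhibition: signal is fraction of cell area covered by stained E-selectin grains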;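 as to nuclei count: 100% = median nuclei count of all wells on the same plate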
# [4] = target: Voltage-gated potassium channel subunit beta-2 (Rattus norvegicus) (UniProt P62483); assay: KvBeta enzyme negative modulators, primary screen, biochemical, NADPH fluorescence (AID 622;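 active = fluorescence slope higher than the sample average by over 3 SD, cut at about -0.22 in these data, passing the limit was not always enough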;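 also: slope of raw intensity against log time taken from 70 to 1610 s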); conditions: recombinant KvBeta, 4-cyanobenzaldehyde reduction, at 10 µM, stronger effect = higher value
# [5] = target: Voltage-gated potassium channel subunit beta-2 (Rattus norvegicus) (UniProt P62483); assay: KvBeta positive modulators, primary screen, biochemical, NADPH fluorescence (AID 623;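 active = NADPH fluorescence slope more negative than the mean of all samples by about 3 SD, 99.7% confidence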;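 also: fluorescence intensity change per second fitted from 20 to 320 s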); conditions: Recombinant KvBeta, NADPH fluorescence decrease slope, 10 min; at 10 µM; stronger effect = lower value
# [6] = target: Muscarinic acetylcholine receptor M4 (Homo sapiens) (UniProt P08173); assay: compounds altering M4/GIRK thallium flux, either direction, primary screen, M4 allosteric agonist project, cell-based, HEK293 M4/GIRK, BTC-AM (AID 625;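 active = fluorescence slope after compound addition differing from the mean of all tested samples at 99.7% confidence, mostly higher but some lower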;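 also: thallium influx through GIRK channels coupled to M4 in HEK293 cells with BTC-AM dye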); conditions: at 10 µM, actives lie on both sides
# In short: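 System: HEK293 cells with M4 receptor and GIRK channels | Incubation: Cells overnight at 37 °C, BTC-AM loading 1 h, reads 2 min total | Technique: Kinetic BTC-AM fluorescence sampled at 1 Hz, 10 s pre-addition baseline | Measure: Post-addition slope, 15–24 s, of baseline-normalized fluorescence | Control set: Carbachol positive, DMSO negative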
# [7] = inhibitors of Sendai virus-induced IRF3 signaling, primary screen, TLR/RLR signaling modifier project, cell-based, Sendai virus stimulus, luciferase, 10K MLSCN set (AID 602276;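 active = inhibition at or above 50% at 10 µM; inactive = inhibition below 50%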;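 also: firefly luciferase from ISG56 promoter only with Renilla not read in this screen; 0% = Sendai virus plus DMSO and 100% = medium plus DMSO without virus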); conditions: HEK293 RL24 IRF3 luciferase reporter, at 10 µM, stronger effect = higher value
# [8] = inhibitors of poly I:C-induced TLR3 signaling, primary screen, cell-based, poly I:C stimulus, luciferase, 10K MLSCN set (AID 602277;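 active = inhibition of the reporter signal at or above 50%; inactive = inhibition below 50%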); conditions: HEK293-TLR3 RL24 IRF3 luciferase reporter, at 10 µM, stronger effect = higher value
# Sequence of Voltage-gated potassium channel subunit beta-2 (Rattus norvegicus) (P62483 whole entry, looked up): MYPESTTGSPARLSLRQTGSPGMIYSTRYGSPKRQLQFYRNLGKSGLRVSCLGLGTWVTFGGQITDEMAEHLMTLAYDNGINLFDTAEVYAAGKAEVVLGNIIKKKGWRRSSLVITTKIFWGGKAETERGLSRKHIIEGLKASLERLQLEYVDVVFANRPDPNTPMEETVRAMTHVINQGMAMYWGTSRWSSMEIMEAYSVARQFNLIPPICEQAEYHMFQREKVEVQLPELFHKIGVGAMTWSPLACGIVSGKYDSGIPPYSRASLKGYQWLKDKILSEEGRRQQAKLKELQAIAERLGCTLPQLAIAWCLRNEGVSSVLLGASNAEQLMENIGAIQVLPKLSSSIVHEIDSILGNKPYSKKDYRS
# Sequence of Muscarinic acetylcholine receptor M4 (Homo sapiens) (P08173 whole entry, looked up): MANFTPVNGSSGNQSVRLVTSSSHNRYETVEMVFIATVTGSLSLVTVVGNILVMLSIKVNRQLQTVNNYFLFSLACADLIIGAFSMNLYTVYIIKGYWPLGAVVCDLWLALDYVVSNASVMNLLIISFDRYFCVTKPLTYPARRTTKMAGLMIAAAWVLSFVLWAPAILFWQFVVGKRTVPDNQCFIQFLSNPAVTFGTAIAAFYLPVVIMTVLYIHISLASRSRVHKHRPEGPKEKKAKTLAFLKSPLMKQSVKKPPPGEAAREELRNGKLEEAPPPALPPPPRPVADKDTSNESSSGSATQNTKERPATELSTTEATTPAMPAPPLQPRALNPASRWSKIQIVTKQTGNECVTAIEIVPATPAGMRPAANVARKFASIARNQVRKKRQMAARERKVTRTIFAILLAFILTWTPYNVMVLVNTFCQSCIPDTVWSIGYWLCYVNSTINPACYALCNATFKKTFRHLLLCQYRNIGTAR
Structure (SMILES),cell count [1],inhibition [1],inhibition of aggregation [2],nuclei count [2] [%],inhibition [3],nuclei count [3] [%],fluorescence slope [4],NADPH fluorescence slope [5],fluorescence slope [6],inhibition [7],inhibition [8]
COc1ccc(C2C(C(C)=O)=C(C)N=c3s/c(=C\c4ccc5c(c4)OCO5)c(=O)n32)c(OC)c1 (stereo not drawn),340,-19.3% (inactive),12.7% (inactive),118,3.3% (inactive),115,-0.568 (inactive),-1.5e-05 (inactive),0.00431 (inactive),-6% (inactive),20.7% (inactive)
CCOC(=O)N1CCN(C(=O)Nc2ccc(Cl)cc2)CC1,356,-3.2% (inactive),10.6% (inactive),99.4,21.3% (inactive),103,-0.462 (inactive),-4.1e-05 (inactive),0.00495 (inactive),10.8% (inactive),3.42% (inactive)
CCOc1ccc2cc(C#N)c(SCC(=O)N3CCOCC3)nc2c1,386,1% (inactive),11.7% (inactive),97.9,-46.6% (inactive),90.7,-0.487 (inactive),-2.5e-05 (inactive),0.00448 (inactive),-22.4% (inactive),-67% (inactive)
CCCS(=O)(=O)N1CCN(C(=O)CCC2CCCC2)CC1,222,8.5% (inactive),15.8% (inactive),77.9,-18.1% (inactive),148,-0.435 (inactive),-3.3e-05 (inactive),0.00496 (inactive),10.9% (inactive),17.4% (inactive)
COc1cccc2cc(C(=O)N3CCN(C45CC6CC(CC(C6)C4)C5)CC3)c(=O)oc12,213,9.1% (inactive),17.3% (inactive),71.5,43.8% (inactive),85.2,-0.443 (inactive),2.5e-05 (inactive),0.00456 (inactive),5.81% (inactive),21.6% (inactive)
CC(C)Oc1ccc(C2C(C(=O)c3ccco3)=C(O)C(=O)N2CCCN(C)C)cc1 (stereo not drawn),694,-5.2% (inactive),17.7% (inactive),80.9,-16.4% (inactive),112,-0.476 (inactive),-0.000237 (inactive),0.00376 (inactive),13.1% (inactive),8.15% (inactive)
CCCN(CCC)C(=O)CSc1nc2ccccc2c(=O)n1C1CCCC1,475,3% (inactive),-13.4% (inactive),93.4,-7.5% (inactive),117,-0.452 (inactive),-1.1e-05 (inactive),0.00476 (inactive),15.9% (inactive),10.1% (inactive)
Cc1cc(C)c(NC(=O)C2CCCN2CCO)c(C)c1 (stereo not drawn),553,-0.3% (inactive),-3.4% (inactive),92.5,-4.2% (inactive),84.4,-0.514 (inactive),-6.1e-05 (inactive),0.00468 (inactive),-8.07% (inactive),-8.13% (inactive)
C=C(C)CSc1nnc2[nH]c(=O)cc(N)n12,371,0% (inactive),31.5% (inactive),54.8,-70.9% (inactive),116,-0.458 (inactive),-6e-05 (inactive),0.00517 (inactive),15.7% (inactive),14.4% (inactive)
CNC(=O)c1ccccc1NC(=O)c1c(O)c2c([nH]c1=O)CCCC2,433,16.6% (inactive),-9.3% (inactive),98.8,-19.5% (inactive),108,-0.47 (inactive),-5.8e-05 (inactive),0.00682 (inactive),4.16% (inactive),16.9% (inactive)
O=C(Nc1cccc(C(=O)N2CCOCC2)c1)c1cccnc1,282,-15.4% (inactive),-7.7% (inactive),106,-25.3% (inactive),116,-0.546 (inactive),-0.000161 (inactive),0.00393 (inactive),-1.23% (inactive),0.71% (inactive)
CCSc1nc(-c2ccc(OC)cc2)ccc1C#N,380,1.5% (inactive),-5.1% (inactive),72.9,-44.4% (inactive),101,-0.551 (inactive),-1.9e-05 (inactive),0.00795 (inactive),9.36% (inactive),7.27% (inactive)
Cc1ccc(-c2nnc3ccc(SCC(=O)NCc4ccco4)nn23)cc1,421,0.7% (inactive),0.7% (inactive),117,17.1% (inactive),99.7,-0.234 (inactive),-7.9e-06 (inactive),0.00584 (inactive),4.93% (inactive),7.2% (inactive)
Cc1cc2c(=O)n(CC(=O)N3CCN(c4ccccc4)CC3)cnc2s1,632,-22.3% (inactive),0.5% (inactive),105,2.7% (inactive),94.9,-0.595 (inactive),1.9e-06 (inactive),0.0045 (inactive),7.52% (inactive),14.5% (inactive)
Cc1cc2ncn(N)c2cc1C,711,-25.9% (inactive),-20.7% (inactive),108,-53.3% (inactive),118,-0.224 (inactive),-1e-05 (inactive),0.00519 (inactive),17.6% (inactive),15.1% (inactive)
Cc1cccc(N(C)C(=O)c2coc(=O)c3ccccc23)c1,199,-0.8% (inactive),-9.3% (inactive),105,-1.9% (inactive),104,-0.563 (inactive),1.4e-05 (inactive),0.00467 (inactive),14.1% (inactive),26.6% (inactive)
COc1ccc(S(=O)(=O)n2ccnc2)c2cccnc12,442,-21.1% (inactive),1% (inactive),82,20.6% (inactive),85.1,-0.358 (inactive),7.3e-05 (inactive),0.00671 (inactive),0.31% (inactive),8.74% (inactive)
COCCNC(=O)c1ccc2c(c1)nc(C)n2-c1cccc(F)c1,292,19.4% (inactive),-2% (inactive),99.8,-16.6% (inactive),98.7,-0.572 (inactive),-3.3e-05 (inactive),0.00562 (inactive),15.5% (inactive),17.5% (inactive)
CC(C)(C)n1nnnc1C(c1cccc(C#N)c1)N1CCC(Cc2ccccc2)CC1 (stereo not drawn),613,-13.9% (inactive),30.1% (inactive),81.1,-8% (inactive),128,-0.571 (inactive),-3.4e-05 (inactive),0.00477 (inactive),25.2% (inactive),36.8% (inactive)
CCC(NS(=O)(=O)c1ccc(C)cc1)C(=O)N1CCC2(O)CCCCC2C1 (stereo not drawn),379,-3.1% (inactive),-10.7% (inactive),106,-121% (inactive),215,-0.429 (inactive),0.000113 (inactive),0.00572 (inactive),0.0772% (inactive),14.3% (inactive)
COC(=O)c1cccc(NC(=O)NC2CCCN2S(=O)(=O)c2ccc(Cl)cc2)c1 (stereo not drawn),612,-16.1% (inactive),2.9% (inactive),101,-144% (inactive),141,-0.392 (inactive),-6.9e-05 (inactive),0.00559 (inactive),14% (inactive),20.5% (inactive)
O=C1CC(c2ccco2)=Nc2ccccc2N1,195,-13.4% (inactive),7.9% (inactive),78.3,9.4% (inactive),84.6,-0.573 (inactive),1.4e-05 (inactive),0.00527 (inactive),-1.5% (inactive),-5.46% (inactive)
O=C(NC1CCCCC1)C1CC(O)CN1C(=O)OCc1ccccc1 (stereo not drawn),819,-4.1% (inactive),26.1% (inactive),104,-56.4% (inactive),98,-0.564 (inactive),-7.5e-06 (inactive),0.00452 (inactive),2.76% (inactive),14.7% (inactive)
Cc1ccc(F)cc1NC(=O)c1cccc2nccnc12,532,-45.9% (inactive),-49.2% (inactive),13.4,-61% (inactive),108,-0.554 (inactive),2e-05 (inactive),0.00494 (inactive),-11.7% (inactive),-19.2% (inactive)
CCc1ccc(NC(=O)c2cc(-c3ccco3)on2)cc1,382,-5.1% (inactive),7.7% (inactive),99.2,6.4% (inactive),93.1,-0.44 (inactive),-4.3e-05 (inactive),0.00523 (inactive),-42.1% (inactive),-129% (inactive)
O=C1CSC(c2cn(-c3ccccc3)nc2-c2cccs2)N1CC1CCCO1 (stereo not drawn),453,-2.6% (inactive),10.2% (inactive),101,-83.2% (inactive),117,-0.534 (inactive),-3e-05 (inactive),0.00528 (inactive),18.7% (inactive),26.5% (inactive)
COc1cc(C(N)=O)ccc1OCc1ccccc1,364,14% (inactive),-5.1% (inactive),107,-51.6% (inactive),110,-0.472 (inactive),-7.2e-06 (inactive),0.00562 (inactive),-12.9% (inactive),-32.5% (inactive)
CCCn1nc(NS(=O)(=O)c2ccccc2)c2cc3ccccc3nc21,468,-3.8% (inactive),-8.5% (inactive),110,12% (inactive),102,-0.598 (inactive),2.9e-05 (inactive),0.00512 (inactive),6.34% (inactive),14.1% (inactive)

# From PubChem BioAssay
